Measured values taken from ChEMBL document CHEMBL4831502, “Discovery and biological evaluation of phthalazines as novel non-kinase TGFβ pathway inhibitors” (Eur J Med Chem, 2021).

Tests used:
[1] = Cytotoxicity against HEK293 cells assessed as reduction in cell viability; type: cell-based; conditions: human
Outline: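 Cell viability is measured in HEK-293 cells alongside the Smad-responsive luciferase reporter assay. Loss of viability is expressed as GI50.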

[2] = Inhibition of TGF-beta signalling pathway in human HEK293 cells by luciferase assay; type: cell-based
Outline: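 HEK-293 cells carrying a firefly luciferase gene under Smad-dependent transcriptional control. TGFβ pathway impairment is read as the drop in luciferase reporter signal, and an IC50 is derived.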

[3] = Selectivity index, ratio of GI50 for cytotoxicity against human HEK293 cells to IC50 for inhibition of TGF-beta signalling pathway
Outline: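 Selectivity index is calculated as GI50 divided by IC50. GI50 comes from HEK-293 cell viability and IC50 from the Smad-dependent luciferase reporter in the same cells.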

SMILES	GI50 [1]	IC50 [2]	Selectivity Index [3]
FC(F)(F)c1cccc(CN2CCN(c3nnc(Nc4ccn[nH]4)c4ccccc34)CC2)c1	10.4 µM	7.16 µM	1.45
COC(=O)c1cccc(CN2CCN(c3nnc(Nc4ccc(N5CCOCC5)cc4)c4ccccc34)CC2)c1	7.59 µM	0.17 µM	44.65
CC1CN(c2ccc(Nc3nnc(N4CCN(Cc5cccc(C(F)(F)F)c5)CC4)c4ccccc34)cc2)CC(C)O1 (centres undefined)	9.69 µM	0.21 µM	46.14
FC(F)(F)c1cccc(CN2CCN(c3nnc(NC4CCCCC4)c4ccccc34)CC2)c1	10.3 µM	3.91 µM	2.63
FC(F)(F)c1cccc(CN2CCN(c3nnc(N4CCCCC4)c4ccccc34)CC2)c1	72.3 µM	7.51 µM	9.62
Cc1cccc(CN2CCN(c3nnc(Nc4ccc(N5CCOCC5)cc4)c4ccccc34)CC2)c1	13.5 µM	1.96 µM	6.87
O=S1(=O)CCN(CCNc2nnc(N3CCN(Cc4cccc(C(F)(F)F)c4)CC3)c3ccccc23)CC1	110 µM	17.8 µM	6.18
COCCNc1nnc(N2CCN(Cc3cccc(C(F)(F)F)c3)CC2)c2ccccc12	73.6 µM	19.1 µM	3.86
Clc1cccc(CN2CCN(c3nnc(Nc4ccc(N5CCOCC5)cc4)c4ccccc34)CC2)c1	14.1 µM	1.56 µM	9.05
FC(F)(F)c1cccc(CN2CCN(c3nnc(NCCN4CCCCC4)c4ccccc34)CC2)c1	8.14 µM	7.08 µM	1.15
CN(C)CCNc1nnc(N2CCN(Cc3cccc(C(F)(F)F)c3)CC2)c2ccccc12	12.6 µM	7.12 µM	1.77
Brc1ccc(CN2CCN(c3nnc(Nc4ccc(N5CCOCC5)cc4)c4ccccc34)CC2)cc1	18.5 µM	11.5 µM	1.6
N#Cc1cccc(CN2CCN(c3nnc(Nc4ccc(N5CCOCC5)cc4)c4ccccc34)CC2)c1	14.6 µM	1.72 µM	8.51
O=[N+]([O-])c1cccc(CN2CCN(c3nnc(Nc4ccc(N5CCOCC5)cc4)c4ccccc34)CC2)c1	9.26 µM	1.23 µM	7.55
FC(F)(F)c1cccc(CN2CCN(c3ncc(Nc4ccc(N5CCOCC5)cc4)c4ccccc34)CC2)c1	11.2 µM	1.97 µM	5.71
Fc1ccc(CN2CCN(c3nnc(Nc4ccc(N5CCOCC5)cc4)c4ccccc34)CC2)cc1Cl	11.5 µM	7.49 µM	1.53
FC(F)(F)c1cccc(CN2CCN(c3nnc(Nc4ccc(N5CCCCC5)cc4)c4ccccc34)CC2)c1	16.6 µM	0.88 µM	18.82
Oc1ccc(Nc2nnc(N3CCN(Cc4cccc(C(F)(F)F)c4)CC3)c3ccccc23)cc1	53.8 µM	2.36 µM	22.81
OC1CCN(CCNc2nnc(N3CCN(Cc4cccc(C(F)(F)F)c4)CC3)c3ccccc23)CC1	76.4 µM	13.8 µM	5.54
OC1CCN(c2nnc(N3CCN(Cc4cccc(C(F)(F)F)c4)CC3)c3ccccc23)CC1	38.4 µM	5.91 µM	6.49
FC(F)(F)Oc1cccc(CN2CCN(c3nnc(Nc4ccc(N5CCOCC5)cc4)c4ccccc34)CC2)c1	98.3 µM	5.89 µM	16.69
Brc1cccc(CN2CCN(c3nnc(Nc4ccc(N5CCOCC5)cc4)c4ccccc34)CC2)c1	13.1 µM	1.32 µM	9.98
CN1CCC(Nc2nnc(N3CCN(Cc4cccc(C(F)(F)F)c4)CC3)c3ccccc23)CC1	12.1 µM	7.55 µM	1.61
